“And” between values parts separate entries of the source, which are not always exact repeats. Identical values can stand only once.

Data set [1] concerns Mus musculus. In words: Biodistribution in mice stomach, after 12 hr of intravenous administration of 1-2 ug of compound (entrapped in bovine brain sphingomyelin/ cholesterol multilamellar vehicles). In kind it is ADME, organism-based. Particulars: in vivo. The essentials: (§1)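 BALB/c mice (about 25 g), groups of 2–5. Compound ¹¹¹In-loaded into SM/CH (2:1, mol/mol) multilamellar vesicles, given as a single tail-vein injection. Lipid dose was 1–2 μg phospholipid/g body weight, in 50–100 μL carrying about 100 000 cpm. Mice were killed by cervical dislocation. Organs were rinsed, blotted, weighed and γ-counted, with blood background subtracted. Values are % injected dose ± SD.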

In data set [2] the test system is Mus musculus. Put plainly: Biodistribution in mice blood, after 24 hr of intravenous administration of 1-2 ug of compound (entrapped in bovine brain sphingomyelin/ cholesterol multilamellar vehicles). Particulars: in vivo. It counts as ADME, organism-based. Summed up:
(§2)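 BALB/c mice (about 25 g), 3–5 per group, given 50–100 μL tail-vein injection of 111In-labeled conjugate entrapped in SM/CH (2:1 mol/mol) multilamellar vesicles, approx. 100 000 cpm; dose 1–2 μg phospholipid/g body weight. Killed by cervical dislocation at set times; blood, cumulative excretion and rinsed, blotted, weighed tissues γ-counted, blood background subtracted. Result is % injected dose ± SD.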

Data set [3] relates to Mus musculus. In words: Biodistribution of compound in mice leg muscle after 1 hr of intravenous injection. In kind it is ADME, organism-based, Muscle tissue. Conditions: in vivo. The essentials: (§3)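 BALB/c mice (about 25 g), n = 4. Free ¹¹¹In- or ⁶⁷Ga-labeled compound (50–100 μL, about 100 000 cpm) was injected into a tail vein. Mice were held in separate cages and killed by cervical dislocation, with blood and cumulative excreta collected. Tissues were rinsed, blotted, weighed and γ-counted, with blood background subtracted (blood volume 8.0%). Values are % injected dose ± SD.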

In data set [4] the test system is Mus musculus. Put plainly: Biodistribution in mice tail, after 12 hr of intravenous administration of 1-2 ug of compound (entrapped in bovine brain sphingomyelin/ cholesterol multilamellar vehicles). It counts as ADME, organism-based. Particulars: in vivo. Summed up:
as §1

Data set [5] in a line: Biodistribution in mice excretion, after 1 hr of intravenous administration of 1-2 ug of compound (entrapped in bovine brain sphingomyelin/ cholesterol multilamellar vehicles). In kind it is ADME, organism-based. Conditions: mouse, excretion (excreta, not specified further), read-out: ID. The essentials: as §2
The test system of data set [6] is Mus musculus. Put plainly: Biodistribution of compound in mice leg muscle after 21 hr of intravenous injection. In kind it is ADME, organism-based, Muscle tissue. Particulars: in vivo. The essentials: as §3
Data set [7] deals with Mus musculus. Put plainly: Biodistribution in mice intestine, after 1 hr of intravenous administration of 1-2 ug of compound (entrapped in bovine brain sphingomyelin/ cholesterol multilamellar vehicles). Particulars: in vivo. It counts as ADME, organism-based. The essentials: as §2
In data set [8] the test system is Mus musculus. Put plainly: Biodistribution of compound in mice blood after 21 hr of intravenous injection. It counts as ADME, organism-based. Particulars: in vivo. Summed up:
as §3

On to `NCCNC(=O)CN(CCN(CCN(CC(=O)O)CC(=O)O)CC(=O)O)CC(=O)O`, for which the ID was 0.2% in data set [1]; 0.4% in data set [2]; 0.8% and 1.3% in data set [3]; 2.7% in data set [4]; 0.2% and 0.3% in data set [6]; 0.7% in data set [7]. In data set [8], the ID is 1% and 0.7%. For the same compound, the dose excreted at 1 h in data set [5] came to 0%.

Values taken from ChEMBL document CHEMBL1124106, “Synthesis of diethylenetriaminepentaacetic acid conjugated inulin and utility for cellular uptake of liposomes” (J Med Chem, 1988).
